The values that follow come from ChEMBL document CHEMBL3865847, “The synthesis and biological evaluation of alkyl and benzyl naphthyridinium analogs of eupolauridine as potential antimicrobial and cytotoxic agents” (Bioorg Med Chem, 2016).

Values after ≈ are worked out from the molar mass of the structure shown.

Data set [1] in a line: Inhibition of Candida albicans DNA topoisomerase 1 using pHOT1 as substrate after 30 mins by agarose gel electrophoresis. The procedure, abridged:
(§1)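 Relaxation of supercoiled to relaxed DNA by TopoI measured with a commercial TopoI drug kit following kit protocol. IC50 calculated from dose-response curves of % inhibition versus concentration.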

Data set [2] relates to Candida albicans. Put plainly: Antimicrobial activity against Candida albicans B311. The format is functional. The essentials: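 Cultured in Sabouraud dextrose broth 24 h, counted by hemocytometer, diluted to 10,000 CFU/mL. Added to serially diluted samples in 96-well plates, top final concentration 50 µg/mL (≤2.5% DMSO), incubated 37 °C. Growth by A630. MIC is the lowest concentration giving 80% inhibition against controls; IC50 from concentration versus % growth plots.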

The target in data set [3] is T1, DNA topoisomerase 1 (Homo sapiens, UniProt P11387).
T1 sequence (P11387 whole entry): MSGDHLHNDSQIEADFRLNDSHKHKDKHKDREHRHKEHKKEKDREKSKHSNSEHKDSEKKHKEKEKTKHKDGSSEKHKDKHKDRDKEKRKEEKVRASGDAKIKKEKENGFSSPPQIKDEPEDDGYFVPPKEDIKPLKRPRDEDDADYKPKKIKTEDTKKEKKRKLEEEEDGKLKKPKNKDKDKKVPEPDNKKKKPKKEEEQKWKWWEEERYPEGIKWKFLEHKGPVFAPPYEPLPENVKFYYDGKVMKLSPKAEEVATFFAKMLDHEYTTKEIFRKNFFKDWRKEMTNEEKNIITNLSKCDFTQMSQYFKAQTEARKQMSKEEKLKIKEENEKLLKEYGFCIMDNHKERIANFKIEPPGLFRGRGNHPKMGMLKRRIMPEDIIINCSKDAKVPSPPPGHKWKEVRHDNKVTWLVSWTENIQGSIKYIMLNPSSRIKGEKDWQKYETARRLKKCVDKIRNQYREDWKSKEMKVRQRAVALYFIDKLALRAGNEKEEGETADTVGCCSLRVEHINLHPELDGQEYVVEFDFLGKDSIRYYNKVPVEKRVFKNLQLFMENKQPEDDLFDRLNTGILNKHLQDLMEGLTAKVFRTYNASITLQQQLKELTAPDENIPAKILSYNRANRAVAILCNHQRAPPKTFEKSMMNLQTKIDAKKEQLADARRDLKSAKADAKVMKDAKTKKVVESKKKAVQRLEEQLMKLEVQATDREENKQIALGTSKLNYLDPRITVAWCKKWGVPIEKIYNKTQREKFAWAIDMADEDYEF
Put plainly: Inhibition of human DNA topoisomerase 1 using pHOT1 as substrate after 30 mins by agarose gel electrophoresis. The essentials: as §1

Data set [4] relates to Pseudomonas aeruginosa. Put plainly: Antimicrobial activity against Pseudomonas aeruginosa ATCC 15442. The format is functional. The procedure, abridged:
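Pseudomonas grown 24 h in trypticase soy broth, diluted 1:50. Combined with diluted samples in 96-well plates, top final concentration 50 µg/mL (≤2.5% DMSO), 37 °C incubation. Growth read at 630 nm. MIC is the lowest tested concentration inhibiting 80% of growth versus controls; IC50 from concentration versus % growth graphs.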

The test system of data set [5] is Aspergillus fumigatus. In words: Antimicrobial activity against Aspergillus fumigatus ATCC 26934. The format is functional. The procedure, abridged:
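Aspergillus fumigatus spores released by scraping a slant, used on assay day, in mycophil broth. Broth microdilution in 96-well plates, highest final DMSO 2.5%, incubated at 30 °C. Growth read as absorbance at 630 nm versus controls. MIC is the lowest tested concentration giving 80% growth inhibition; IC50 (50% inhibition) comes from concentration versus % growth plots.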

The nature of data set [6]: Cytotoxicity against human SKOV3 cells assessed as cell growth inhibition after 48 hrs by neutral red dye based assay. The format is functional. The settings on record: SK-OV-3, 48 h. The procedure, abridged: (§2)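 Cells kept in RPMI-1640 with 10% bovine serum and 60 µg/mL amikacin, 37 °C, 5% CO2. Seeded at 25,000 cells/well, left 24 h to adhere. Samples diluted in RPMI added, highest final concentration 10 µg/mL. Growth measured by neutral red uptake after 48 h exposure.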

Data set [7] is described as follows: Selectivity index, ratio of IC50 for human DNA topoisomerase 1 to IC50 for Candida albicans DNA topoisomerase 1.
The nature of data set [8]: Cytotoxicity against African green monkey Vero cells assessed as cell growth inhibition after 48 hrs by neutral red dye based assay. The format is toxicity, Chlorocebus sabaeus. The procedure, abridged:
as §2

Data set [9] concerns Cryptococcus neoformans. Put plainly: Antimicrobial activity against Cryptococcus neoformans ATCC 52657. The format is functional. The procedure, abridged: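 Grown in mycophil broth 72 h, hemocytometer-counted, diluted to 200,000 CFU/mL. Exposed to diluted samples in 96-well plates, maximum final 50 µg/mL (DMSO up to 2.5%), incubated 30 °C. A630 readout. MIC is the lowest concentration inhibiting 80% of growth versus controls; IC50 read from concentration versus % growth graphs.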

As a reminder, the IC50 is the concentration that inhibits the measured activity by half. Broadly, the MIC80 is an inhibitory concentration at the 80% level, which refers to growth in some studies and to a panel of isolates in others. On to `c1ccc2c(c1)-c1nccc3ccnc-2c13` [EUPOLAURIDINE], for which the IC50 is 6.5 µg/mL (≈ 31.8 µM) in data set [1]; 5.25 µg/mL (≈ 25.7 µM) in data set [2]; 20.6 µM in [3]; 5 µg/mL (≈ 24.5 µM) in data set [4]; above 10 µg/mL in data set [6]; 4.8 µg/mL (≈ 23.5 µM) in data set [9]. Moreover, the MIC80 stood at 12.5 µg/mL (≈ 61.2 µM) in data set [2], 2 µg/mL (≈ 9.79 µM) in [5] and 25 µg/mL (≈ 122 µM) in data set [9]. Also, the Ratio IC50 in data set [7] is 1.55. Moreover, the IC50 at 48 h in data set [8] was above 10 µg/mL.
As for `C[C@@H]1[C@H](O)[C@@H](C)/C=C/C=C/C=C/C=C/C=C/C=C/C=C/[C@H](O[C@@H]2O[C@H](C)[C@@H](O)[C@H](N)[C@@H]2O)C[C@@H]2O[C@](O)(C[C@@H](O)C[C@@H](O)[C@H](O)CC[C@@H](O)C[C@@H](O)CC(=O)O[C@H]1C)C[C@H](O)[C@H]2C(=O)O` [AMPHOTERICIN B], the MIC80 in [2] stood at 0.156 µg/mL (≈ 0.169 µM); in data set [5], 1.25 µg/mL (≈ 1.35 µM); in data set [9] it was 0.078 µg/mL (≈ 0.0844 µM).
